This is an account of results in PubChem BioAssay AID1453 (NMMLSC, 2008).

Molecules are shown by their SMILES. Some of the results follow. A number with no mark means an inactive call.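 Rule for the calls: active = inhibition above 50%; inactive = the rest.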

Sequence of Broad substrate specificity ATP-binding cassette transporter ABCG2 (Homo sapiens) (Q9UNQ0 whole entry, looked up): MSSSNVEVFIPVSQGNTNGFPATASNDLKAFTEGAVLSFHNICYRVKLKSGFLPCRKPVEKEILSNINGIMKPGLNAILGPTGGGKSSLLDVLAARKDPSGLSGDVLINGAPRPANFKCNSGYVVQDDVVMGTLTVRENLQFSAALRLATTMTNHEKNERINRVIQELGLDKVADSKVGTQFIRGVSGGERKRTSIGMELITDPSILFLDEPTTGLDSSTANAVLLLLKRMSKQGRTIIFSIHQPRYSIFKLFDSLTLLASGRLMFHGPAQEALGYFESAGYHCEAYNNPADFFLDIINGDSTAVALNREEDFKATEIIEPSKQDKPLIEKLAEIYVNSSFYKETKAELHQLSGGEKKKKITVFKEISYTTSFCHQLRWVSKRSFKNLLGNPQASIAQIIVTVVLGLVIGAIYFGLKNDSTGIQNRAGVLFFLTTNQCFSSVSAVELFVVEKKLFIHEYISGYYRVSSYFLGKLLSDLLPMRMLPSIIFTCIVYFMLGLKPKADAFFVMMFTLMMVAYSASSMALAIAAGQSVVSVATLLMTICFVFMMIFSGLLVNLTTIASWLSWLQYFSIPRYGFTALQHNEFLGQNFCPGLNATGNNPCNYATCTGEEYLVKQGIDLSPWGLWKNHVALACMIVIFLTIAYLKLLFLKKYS

The assay addresses Broad substrate specificity ATP-binding cassette transporter ABCG2 (Homo sapiens) (UniProt Q9UNQ0). Kind of assay: blockers of JC-1 export by ABCG2 – single point, IgMXP3 cells, ABCB1 counter-screen paired, confirmation (AID 1453).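 Note: 0% = DMSO wells and 100% = nicardipine pump inhibitor wells.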 The conditions noted are these: JC-1 efflux, flow cytometry, at 6.6 µM, hits give high values. Summed up: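 Assay system: Drug-resistant IgMXP3 cells expressing human ABCG2 | Quantity: 3 million cells/mL final | Technique: Flow cytometry, median fluorescence at 530 nm | Compound dosing: Single test compound dose, 6.6 µM final | Times: 10 min end-over-end mixing at 25 °C before reading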
For the compound `Cc1cccc2cc(CN(Cc3cccs3)C(c3nnnn3C3CCCC3)C(C)C)c(=O)[nH]c12` (stereo not drawn), the inhibition (usually the drop in the measured response relative to a control, in per cent) is 39.9%.

With `COc1ccc(C)cc1NC(=O)C(Sc1ccccc1)c1ccccc1` (stereo not drawn), the inhibition was 10.9%.

Consider `Cc1ccc(OCC(O)CN2CCN(CC(O)COc3ccc(C)cc3Cl)CC2)c(Cl)c1` (stereo not drawn), for which the inhibition was 8.02%.

In the case of `CCN1/C(=C/c2ccc3ccc(C)cc3[n+]2CC)Sc2ccccc21`, the inhibition is 31.6%.

On to `CCOC(=O)c1sc(NC(=O)CSc2nnc(-c3ccco3)o2)c(C(=O)OCC)c1C`, for which the inhibition is 37%.

For `C=CCn1c(SCCOc2ccc(OC)cc2)nnc1C(NC(=O)c1ccc(OC)cc1)C(C)C` (stereo not drawn), the inhibition was 15.5%.

`C/C(=N\Nc1ncc(Cl)cc1Cl)c1ccc(S(=O)(=O)NCc2ccco2)cc1`: the inhibition is 21.6%.

For `O=C(Cc1c[nH]c2ccccc12)N/N=C/c1cccc(F)c1`, the inhibition is 19.6%.

In the case of `CCOCC(=O)Nc1sc2c(c1C(=O)OCC)CCCC2`, the inhibition is 38.7%.

With `COc1ccc(-n2c(C)cc(C(=O)COC(=O)c3cc(OC)c(OC)cc3NC(=O)c3cccs3)c2C)cc1`, the inhibition is 14.8%.

For the compound `Cc1ccc(-n2c(SCC(=O)Nc3ncc(Cl)cc3Cl)nc3ccccc32)cc1`, the inhibition was 28.9%.

As to `Cc1c(CCOC(=O)CC23CC4CC(CC(C)(C4)C2)C3)sc[n+]1Cc1ccc([N+](=O)[O-])cc1`, the inhibition is 27.4%.

With `COc1cccc(NC(=O)c2ccc(Cn3cc([N+](=O)[O-])cn3)o2)c1`, the inhibition was 21.8%.
